Source: ChEMBL document CHEMBL1131138, “A novel class of orally active non-peptide bradykinin B2 receptor antagonists. 3. Discovering bioisosteres of the imidazo[1,2-a] pyridine moiety” (J Med Chem, 1998)

What was measured:
[1] = target: T1, B2 bradykinin receptor (Homo sapiens, UniProt P30411); test: Inhibition specific binding of [3H]BK (1.0 nM) to human Bradykinin receptor B2 which was expressed in CHO (Chinese hamster ovary) cells by 50%.; format: cell-based
T1 sequence (P30411 whole entry): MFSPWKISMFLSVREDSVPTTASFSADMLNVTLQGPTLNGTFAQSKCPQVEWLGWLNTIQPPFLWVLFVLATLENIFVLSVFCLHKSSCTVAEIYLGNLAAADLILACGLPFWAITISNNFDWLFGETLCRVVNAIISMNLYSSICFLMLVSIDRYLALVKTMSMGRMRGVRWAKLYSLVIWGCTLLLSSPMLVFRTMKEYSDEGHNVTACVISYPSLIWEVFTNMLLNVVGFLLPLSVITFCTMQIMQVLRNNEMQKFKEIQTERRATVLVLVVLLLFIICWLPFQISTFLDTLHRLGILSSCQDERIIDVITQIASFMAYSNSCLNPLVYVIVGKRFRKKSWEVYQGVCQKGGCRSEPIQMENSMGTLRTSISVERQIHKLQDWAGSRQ
Procedure, shortened: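 CHO (dhfr−) cells stably expressing human B2 receptor, seeded at 3.0 × 10^4 cells/well and cultured 1 day. Whole cells incubated with 1.0 nM [3H]BK plus compound for 2 h at 4 °C in HEPES/N-methyl-D-glucamine buffer pH 7.2 with bacitracin, enalaprilat and BSA. Washed, solubilized in SDS/NaOH and counted. Nonspecific binding with 1 μM BK; DMSO below 3%; three experiments.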

[2] = target: T1, B2 bradykinin receptor; test: Concentration required to inhibit specific binding of [3H]BK (1.2 nM) to A-431 cells (human epidermoid carcinoma) which express Bradykinin receptor B2 by 50%.; format: cell-based
[3] = target: T2, B2 bradykinin receptor (Cavia porcellus, UniProt O70526); test: Concentration required to inhibit specific binding of [ 3H]BK (0.06 nM) to Bradykinin receptor B2 in guinea pig ileum membrane preparations by 50%.; format: cell membranes
T2 sequence (O70526 whole entry): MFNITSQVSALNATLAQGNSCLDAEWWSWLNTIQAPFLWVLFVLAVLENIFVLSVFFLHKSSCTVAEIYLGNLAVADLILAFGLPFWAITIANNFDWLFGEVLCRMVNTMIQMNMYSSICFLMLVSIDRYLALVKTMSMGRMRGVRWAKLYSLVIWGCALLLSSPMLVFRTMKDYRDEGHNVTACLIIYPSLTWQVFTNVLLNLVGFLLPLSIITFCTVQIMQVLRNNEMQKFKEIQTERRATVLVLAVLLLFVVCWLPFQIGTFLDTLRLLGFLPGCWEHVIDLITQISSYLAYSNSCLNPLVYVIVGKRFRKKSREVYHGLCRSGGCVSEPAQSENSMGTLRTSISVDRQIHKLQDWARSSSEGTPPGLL
Procedure, shortened: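 Ileal membranes from male Hartley guinea pigs (0.2 mg protein/mL) in TES buffer pH 6.8 with phenanthroline, bacitracin, DTT, captopril and BSA. Incubated with 0.06 nM [3H]BK plus compound for 60 min at room temperature, then filtered through GF/B and counted by scintillation.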

[4] = test system: Cavia porcellus; test: Compound tested in vivo for inhibition of Bradykinin induced Bronchoconstriction in anaesthetized guinea pig at 1 mg/kg, po; format: functional
Procedure, shortened: (§1)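 Male Hartley guinea pigs (470–750 g), fasted overnight, anesthetized with ip pentobarbital (30 mg/kg) and ventilated at 10 mL/kg, 60 breaths/min. Given alcuronium (0.5 mg/kg iv) and propranolol (10 mg/kg sc). BK 5 μg/kg iv, with bronchoconstriction read as peak pulmonary insufflation pressure (modified Konzett–Rössler).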

[5] = test system: Cavia porcellus; test: In vivo inhibition of Bradykinin induced Bronchoconstriction in anaesthetized guinea pig following 1 mg/kg p.o.; format: functional; details: route oral; procedure, shortened: as §1
[6] = test system: Cavia porcellus; test: Inhibition of Bradykinin induced Bronchoconstriction in anaesthetized guinea pig at 0.32mg/kg, po; format: functional; procedure, shortened: as §1

SMILES | IC50 [1] [nM] | IC50 [2] [nM] | IC50 [3] [nM] | inhibition in vivo at 1 mg/kg [4] [%] | inhibition in vivo at 1 mg/kg [5] [%] | inhibition in vivo at 0.32 mg/kg [6] [%]
CNC(=O)c1ccc(/C=C/C(=O)NCC(=O)N(C)c2ccc(Cl)c(COc3cccnc3-n3c(C)ccc3C)c2Cl)cc1 | 2000 | 3500 | 350 |  |  | 
CNC(=O)c1ccc(/C=C/C(=O)NCC(=O)N(C)c2ccc(Cl)c(COCc3cccc(C)n3)c2Cl)cc1 | > 10000 | > 10000 | > 10000 |  |  | 
CNC(=O)c1ccc(/C=C/C(=O)NCC(=O)N(C)c2ccc(Cl)c(COc3ccc4ccc(C)nc4c3)c2Cl)cc1 |  | > 10000 | > 10000 |  |  | 
CNC(=O)c1ccc(/C=C/C(=O)NCC(=O)N(C)c2ccc(Cl)c(COc3cccc4c3nc(C)n4C)c2Cl)cc1 | 67 | 43 | 9.1 |  |  | 
CNC(=O)c1ccc(/C=C/C(=O)NCC(=O)N(C)c2ccc(Cl)c(COc3cccc4nc(C)cnc34)c2Cl)cc1 | 2900 | 4300 | 170 |  |  | 
CNC(=O)c1ccc(/C=C/C(=O)NCC(=O)N(C)c2ccc(Cl)c(COc3cccc4cnc(C)nc34)c2Cl)cc1 | 56 | 59 | 110 |  |  | 
CNC(=O)c1ccc(/C=C/C(=O)NCC(=O)N(C)c2ccc(Cl)c(COc3cccc4cnc(C)cc34)c2Cl)cc1 |  | > 10000 | > 10000 |  |  | 
CNC(=O)c1ccc(/C=C/C(=O)NCC(=O)N(C)c2ccc(Cl)c(COc3cccc4oc(C)nc34)c2Cl)cc1 | 1100 | 860 | 380 |  |  | 
CNC(=O)c1ccc(/C=C/C(=O)NCC(=O)N(C)c2ccc(C)c(COc3cccc4c3nc(OC)n4C)c2C)cc1 | 7.2 |  | 1.6 | 59.7 |  | 
CNC(=O)c1ccc(/C=C/C(=O)NCC(=O)N(C)c2ccc(Cl)c(COc3cccc4c3nc(OC)n4C)c2Cl)cc1 | 2.2 |  | 0.83 | 21.7 |  | 
CNC(=O)c1ccc(/C=C/C(=O)NCC(=O)N(C)c2ccc(Cl)c(COc3cccc4ccc(C)nc34)c2Cl)cc1 | 1.1 | 1.3 | 0.51 |  | 81.9 | 67.4
CCc1nc2c(OCc3c(Cl)ccc(N(C)C(=O)CNC(=O)/C=C/c4ccc(C(=O)NC)cc4)c3Cl)cccc2n1C | 22 |  | 8.7 | 31.7 |  | 
CNC(=O)c1ccc(/C=C/C(=O)NCC(=O)N(C)c2ccc(Cl)c(COc3cccc4ncc(C)nc34)c2Cl)cc1 | 5.2 | 3.1 | 1 |  |  | 
CC(=O)Nc1ccc(/C=C/C(=O)NCC(=O)N(C)c2ccc(Cl)c(COc3cccc4ncc(C)nc34)c2Cl)cc1 | 2.5 |  | 2.4 | 28.6 |  | 
